Measured values from ChEMBL document CHEMBL3272181, “Design of substrate-site-directed irreversible inhibitors of adenosine 5'-phosphate aminohydrolase. Effect of substrate substituents on affinity for the substrate site” (J Med Chem, 1976).
One block for each compound: values may come before it.

Legend:
[1] = Stability of the compound assessed as papaya protease type 3-mediated amide linkage cleavage at pH 7.6 after 24 hrs by paper electrophoretic analysis; format: ADME; conditions: carica papaya, buffer, pH 7.6, 24 h
How it was run: (§1)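 Compounds were incubated at 37° for 24 h in 0.05 M Tris pH 7.6 (2 ml) with one of: acylase 20 mg; pancreatic protease I 20 mg; fungal II 20 mg; papaya III 10 mg; bacterial IV 200 mg; VI 30 mg; VII 30 or 15 mg; X 5 mg; or hog-intestine peptidase 20 mg. Amide cleavage was checked by paper electrophoresis (pH 7.6, 4 kV, 30 min).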

[2] = Stability of the compound assessed as bacterial protease type 7-mediated amide linkage cleavage at pH 7.6 after 24 hrs by paper electrophoretic analysis; format: ADME; conditions: bacteria, buffer, pH 7.6, 24 h; how it was run: as §1
[3] = Retardation factor, Rf of the compound in 1:1 2-propanol-0.25 M triethylammonium bicarbonate by paper chromatographic analysis; format: physicochemical
[4] = Linear competitive inhibition of rabbit muscle AMP aminohydrolase using AMP as substrate at 21 to 42 uM by Lineweaver-Burk plot analysis; format: tissue-based, Oryctolagus cuniculus, Muscle tissue
How it was run: (§2)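 Rabbit-muscle AMP aminohydrolase (Grade IV), diluted into 1 M KCl before use. Assayed at 22° in 0.01 M citrate buffer pH 6.5 with 25 mM KCl, following the fall in absorbance at 265 nm (Δε 8400, except 8-bromo-AMP). Initial velocities were linear and proportional to enzyme. At least four substrate and two inhibitor levels were used; parameters came from Lineweaver-Burk plots.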

[5] = organism: Oryctolagus cuniculus; experiment: Activity at rabbit muscle AMP aminohydrolase after 24 hrs by Lineweaver-Burk plot analysis relative to AMP; format: tissue-based; conditions: Muscle tissue
[6] = Stability of the compound assessed as pancreatic protease type 1 (unknown origin)-mediated amide linkage cleavage at pH 7.6 after 24 hrs by paper electrophoretic analysis; format: ADME; conditions: buffer, pH 7.6, 24 h; how it was run: as §1
[7] = Stability of the compound assessed as bacterial protease type 10-mediated amide linkage cleavage at pH 7.6 after 24 hrs by paper electrophoretic analysis; format: ADME; conditions: bacteria, buffer, pH 7.6, 24 h; how it was run: as §1
[8] = Stability of the compound assessed as bacterial protease type 6-mediated amide linkage cleavage at pH 7.6 after 24 hrs by paper electrophoretic analysis; format: ADME; conditions: bacteria, buffer, pH 7.6, 24 h; how it was run: as §1
[9] = Stability of the compound assessed as bacterial protease type 4-mediated amide linkage cleavage at pH 7.6 after 24 hrs by paper electrophoretic analysis; format: ADME; conditions: bacteria, buffer, pH 7.6, 24 h; how it was run: as §1
[10] = Retardation factor, Rf of the compound in 5:2:3 1-butanol-acetic acid-water by paper chromatographic analysis; format: physicochemical; conditions: buffer
[11] = Stability of the compound assessed as bacterial protease type 8-mediated amide linkage cleavage at pH 7.6 after 24 hrs by paper electrophoretic analysis; format: ADME; conditions: bacteria, buffer, pH 7.6, 24 h
[12] = Stability of the compound assessed as fungal protease type 2-mediated amide linkage cleavage at pH 7.6 after 24 hrs by paper electrophoretic analysis; format: ADME; conditions: fungi, buffer, pH 7.6, 24 h; how it was run: as §1
[13] = Stability of the compound assessed as hog intestinal peptidase-mediated amide linkage cleavage at pH 7.6 after 24 hrs by paper electrophoretic analysis; format: ADME, Sus scrofa; conditions: pig, isolated protein, pH 7.6, 24 h; how it was run: as §1
[14] = Stability of the compound assessed as acylase (unknown origin)-mediated amide linkage cleavage at pH 7.6 after 24 hrs by paper electrophoretic analysis; format: ADME; conditions: buffer, pH 7.6, 24 h; how it was run: as §1
[15] = Retardation factor, Rf of the compound in 7:3 1-propanol-water by paper chromatographic analysis; format: physicochemical; conditions: buffer
[16] = Stability of the compound in Tris buffer at pH 8.5 at 22 degC; format: physicochemical
[17] = Linear competitive inhibition of rabbit muscle AMP aminohydrolase using AMP as substrate at 64 to 128 uM by Lineweaver-Burk plot analysis; format: tissue-based, Oryctolagus cuniculus, Muscle tissue; how it was run: as §2
[18] = Retardation factor, Rf of the compound in 7:3 95% ethanol-1M ammonium acetate at pH 7.5 by paper chromatographic analysis; format: physicochemical
[19] = organism: Oryctolagus cuniculus; experiment: Activity at rabbit muscle AMP aminohydrolase by Lineweaver-Burk plot analysis; format: tissue-based; conditions: Muscle tissue; how it was run: as §2
[20] = Retardation factor, Rf of the compound in 4:1:5 1-butanol-acetic acid-water by paper chromatographic analysis; format: physicochemical; conditions: buffer
[21] = Linear competitive inhibition of rabbit muscle AMP aminohydrolase using AMP as substrate at 12 to 24 uM by Lineweaver-Burk plot analysis; format: tissue-based, Oryctolagus cuniculus, Muscle tissue; how it was run: as §2
[22] = Linear competitive inhibition of rabbit muscle AMP aminohydrolase using AMP as substrate at 14 to 28 uM by Lineweaver-Burk plot analysis; format: tissue-based, Oryctolagus cuniculus, Muscle tissue; how it was run: as §2
[23] = Linear competitive inhibition of rabbit muscle AMP aminohydrolase using AMP as substrate at 49 to 99 uM by Lineweaver-Burk plot analysis; format: tissue-based, Oryctolagus cuniculus, Muscle tissue; how it was run: as §2
[24] = Linear competitive inhibition of rabbit muscle AMP aminohydrolase using AMP as substrate at 49 to 148 uM by Lineweaver-Burk plot analysis; format: tissue-based, Oryctolagus cuniculus, Muscle tissue; how it was run: as §2
[25] = Retardation factor, Rf of the compound in 7:1:2 2-propanol-concentrated ammonia-water by paper chromatographic analysis; format: physicochemical; conditions: buffer
[26] = Linear competitive inhibition of rabbit muscle AMP aminohydrolase using AMP as substrate at 26 to 52 uM by Lineweaver-Burk plot analysis; format: tissue-based, Oryctolagus cuniculus, Muscle tissue; how it was run: as §2
[27] = Non-linear competitive inhibition of rabbit muscle AMP aminohydrolase using AMP as substrate at 46 uM by Lineweaver-Burk plot analysis; format: tissue-based, Oryctolagus cuniculus, Muscle tissue; how it was run: as §2
[28] = organism: Oryctolagus cuniculus; experiment: Activity at rabbit muscle AMP aminohydrolase after 48 hrs by Lineweaver-Burk plot analysis relative to AMP; format: tissue-based; conditions: Muscle tissue
[29] = Non-linear competitive inhibition of rabbit muscle AMP aminohydrolase using AMP as substrate at 23 uM by Lineweaver-Burk plot analysis; format: tissue-based, Oryctolagus cuniculus, Muscle tissue; how it was run: as §2
[30] = Linear competitive inhibition of rabbit muscle AMP aminohydrolase using AMP as substrate at 27 to 54 uM by Lineweaver-Burk plot analysis; format: tissue-based, Oryctolagus cuniculus, Muscle tissue; how it was run: as §2
[31] = Linear competitive inhibition of rabbit muscle AMP aminohydrolase using AMP as substrate at 11 to 23 uM by Lineweaver-Burk plot analysis; format: tissue-based, Oryctolagus cuniculus, Muscle tissue; how it was run: as §2
[32] = Linear competitive inhibition of rabbit muscle AMP aminohydrolase using AMP as substrate at 11 to 22 uM by Lineweaver-Burk plot analysis; format: tissue-based, Oryctolagus cuniculus, Muscle tissue; how it was run: as §2
[33] = Linear noncompetitive inhibition of rabbit muscle AMP aminohydrolase using AMP as substrate at 19 to 38 uM by Lineweaver-Burk plot analysis; format: tissue-based, Oryctolagus cuniculus, Muscle tissue; how it was run: as §2

- Stability [1]: Stable
- Stability [2]: Stable
- Rf [3]: 0.83
- Ki [4]: 17 µM
- Activity [5]: 0%
- Stability [6]: Stable
- Stability [7]: Stable
- Stability [8]: Stable
- Stability [9]: Stable
- Rf [10]: 0.39
- Stability [11]: Stable
- Stability [12]: Stable
- Stability [13]: Stable
- Stability [14]: Stable
SMILES: CCC(=O)NCC(C[C@H]1O[C@@H](n2cnc3c(N)ncnc32)[C@H](O)[C@@H]1O)P(=O)(O)O (stereo partly drawn)

- Rf [15]: 0.27
- Stability [16]: 16 h
- Ki [17]: 330 µM
- Activity [5]: 7.8%
- Rf [18]: 0.17
- Km [19]: 120 µM
- Rf [20]: 0.18
- Rf [10]: 0.31
SMILES: CC(=O)OC(C[C@H]1O[C@@H](n2cnc3c(N)ncnc32)[C@H](O)[C@@H]1O)P(=O)(O)O (stereo partly drawn)

- Rf [3]: 0.71
- Rf [10]: 0.27
SMILES: N#CC(C[C@H]1O[C@@H](n2cnc3c(N)ncnc32)[C@H](O)[C@@H]1O)P(=O)(O)O (stereo partly drawn)

- Rf [3]: 0.81
- Activity [5]: 0%
- Rf [10]: 0.55
- Ki [21]: 14 µM
SMILES: CCCOC(=O)NCC(C[C@H]1O[C@@H](n2cnc3c(N)ncnc32)[C@H](O)[C@@H]1O)P(=O)(O)O (stereo partly drawn)

- Ki [22]: 42 µM
SMILES: CCC(=O)NC[C@H](OP(=O)(O)O)[C@H]1O[C@@H](n2cnc3c(N)ncnc32)[C@H](O)[C@@H]1O

- Rf [15]: 0.49
- Rf [18]: 0.39
- Rf [20]: 0.5
- Rf [10]: 0.65
SMILES: CC(=O)OC(C[C@H]1O[C@@H](n2cnc3c(N)ncnc32)[C@@H]2OC(C)(C)O[C@@H]21)P(=O)(O)O (stereo partly drawn)

- Rf [15]: 0.41
- Activity [5]: 0.07%
- Km [19]: 670 µM
- Rf [20]: 0.34
- Rf [10]: 0.56
- Ki [23]: 105 µM
SMILES: CC(=O)O[C@@H]1[C@H](OC(C)=O)[C@@H](COP(=O)(O)O)O[C@H]1n1cnc2c(N)ncnc21

- Ki [24]: 260 µM
- Activity [5]: 0.5%
- Rf [18]: 0.3
- Rf [25]: 0.34
- Km [19]: 130 µM
- Rf [20]: 0.4
- Rf [10]: 0.59
SMILES: CC1(C)O[C@@H]2[C@H](O1)[C@@H](COP(=O)(O)O)O[C@H]2n1cnc2c(N)ncnc21

- Stability [1]: Stable
- Stability [2]: Stable
- Rf [3]: 0.73
- Activity [5]: 0.61%
- Stability [6]: Stable
- Stability [7]: Stable
- Stability [8]: Stable
- Stability [9]: Stable
- Ki [26]: 20 µM
- Km [19]: 80 µM
- Rf [10]: 0.29
- Stability [11]: Stable
- Stability [12]: Stable
- Stability [13]: Stable
- Stability [14]: Stable
SMILES: CC(=O)NCC(C[C@H]1O[C@@H](n2cnc3c(N)ncnc32)[C@H](O)[C@@H]1O)P(=O)(O)O (stereo partly drawn)

- Ki [27]: 30 µM
- Activity [28]: > 0%
- Ki [29]: 47 µM
SMILES: CC(=O)NC[C@@H](OP(=O)(O)O)[C@H]1O[C@@H](n2cnc3c(N)ncnc32)[C@H](O)[C@@H]1O

- Rf [3]: 0.75
- Activity [5]: 0%
- Ki [30]: 19 µM
- Rf [10]: 0.33
SMILES: COC(=O)NCC(C[C@H]1O[C@@H](n2cnc3c(N)ncnc32)[C@H](O)[C@@H]1O)P(=O)(O)O (stereo partly drawn)

- Activity [5]: > 0%
- Ki [31]: 18 µM
SMILES: CC(=O)NC[C@H](OP(=O)(O)O)[C@H]1O[C@@H](n2cnc3c(N)ncnc32)[C@H](O)[C@@H]1O

- Ki [32]: 16 µM
- Rf [3]: 0.78
- Activity [5]: 0%
- Rf [10]: 0.41
SMILES: CCOC(=O)NCC(C[C@H]1O[C@@H](n2cnc3c(N)ncnc32)[C@H](O)[C@@H]1O)P(=O)(O)O (stereo partly drawn)

- Ki [33]: 205 µM
- Activity [28]: 0%
SMILES: CCC(=O)NC[C@@H](OP(=O)(O)O)[C@H]1O[C@@H](n2cnc3c(N)ncnc32)[C@H](O)[C@@H]1O

- Rf [3]: 0.49
- Activity [5]: 0.65%
- Km [19]: 140 µM
- Rf [10]: 0.21
SMILES: NCC(C[C@H]1O[C@@H](n2cnc3c(N)ncnc32)[C@H](O)[C@@H]1O)P(=O)(O)O (stereo partly drawn)

- Activity [5]: 100%
- Km [19]: 600 µM
- Vmax [19]: 294 µmol/min
SMILES: Nc1ncnc2c1ncn2[C@@H]1O[C@H](COP(=O)(O)O)[C@@H](O)[C@H]1O
